In the RNAGym collection of RNA variant scans (doi:10.1126/science.aae0568):
Fewer inactive variants are shown than the library holds.

B1: tRNA (parent)
chain: GUUCCGUUGGCGUAAUGGUAACGCGUCUCCCUCCUAAGGAGAAGACUGCGGGUUCGAGUCCCGUACGGAACG

Variants of: B1
Assay: yeast fitness relative to wild type (ratio to wild type); higher = fitter; tRNA-Arg(CCU), competitive growth, 37 C, YPD
Procedure, shortened: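 Genotype frequency changes were the basis for Darwinian fitness relative to wild type. The frequencies came from 100-nucleotide paired-end sequencing of gene amplicons from the start population and each end population of pooled yeast strains with tRNA-Arg(CCU) gene variants at the native locus. Competition ran in YPD at 37°C for 24 hours in six replicates, genotypes needed ≥ 100 starting reads, and estimates < 0.5 were set to 0.5.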
GUUGCGUUGGCGUAUUGGUAACGCGUCUCCCUCCUAAGGAGAAGACUGCGGGUUCCAGUCCCGUACGGAACG [C4G A15U G56C] showed a yeast fitness of no more than 0.5. Variant GUUGCGUUGGCGUAAUGGUAGCGCGUUUCCCUCCUAAGGAGAAGACUGCGGCUUCGAAUCCCGUACGGAACG [C4G A21G C27U G52C G58A] has a yeast fitness of no more than 0.5. With GUUGCGUUGGCGUAAUGGUAGCGCGUCUCCCUCGUAAGGAGAAGACUGCGGGUUCGAGUCCCGUACGGAACG [C4G A21G C34G] the yeast fitness was no more than 0.5. GUUGCGUUGGCGUAAUGGUCACGCGUCUCCCUCCUAAGGGGAAGACUGCGGCUUCGAGUCCCGUACGGAACG [C4G A20C A40G G52C] showed a yeast fitness of 0.6. For GUUGCGUUGGCGUAUUGGUAACGCGUCUCCCUCCUAAGGCGAAGACUGCGGGUUCGAGUAGCGUCCGGAACG [C4G A15U A40C C60A C61G A65C], the yeast fitness was no more than 0.5. With GUUGCGUUGGCGUUAUGGUAACGCGUCUCCUUCCUAAGGAGAAAAUUGUGGGUUCGAGUCCCGUACGGAACG [C4G A14U C31U G44A C46U C49U] the yeast fitness was no more than 0.5. With GUUGCGUUGGCGUAUUGGUAACGCGUCUCCCUACUAAGGAGAAGACUGCGGCUUGGAGUCCCGUACGGAACG [C4G A15U C33A G52C C55G] the yeast fitness was no more than 0.5. GUUGCGUUGGCGUAUUGGUAACGCGUCUCCCUACUAAGGAGAAGACUGCGGCUUCGAGUCCCGUACGGAACG [C4G A15U C33A G52C] showed a yeast fitness of 0.707. With GUUGCGUUGGCGUAUUGGUAACGCGUCUCCCUCCUAAGGAGAAGACUGCGGGUUAGAGUCCCGUACGGAACG [C4G A15U C55A] the yeast fitness was no more than 0.5. In the case of GUUGCGUUGGCGUAAUGGUGACGCGUCUCGCUCCUAAGGAGAAGACUGCGGGUUCGAAUCCCGUACGGAACG [C4G A20G C30G G58A], the yeast fitness is reported as no more than 0.5. With GUUGCGUUGGCGUAAUGGUUACGCGUCUCCGUCCUAAGGAGAAGACUGCGGGUUCGAGUCCAGUACGGAACG [C4G A20U C31G C62A] the yeast fitness was no more than 0.5. GUUGCGUUGGCGUAAUGGUCACGCGUCUCAGUCAUAGGGAGAAGACUGAGGGUUCGCGUCCCGUACGGAACG [C4G A20C C30A C31G C34A A37G C49A A57C] gave a yeast fitness of no more than 0.5. GUUGCGUUGGCGUACUGGUAACGCGGCUCCCUCCUAAGGACAAGACUGCGGGUUCGAGUGCCGUACGGAACG [C4G A15C U26G G41C C60G] gave a yeast fitness of 0.631. Work on GUUGCGUUGGCGUUAUGGUAACGCGUCUCCCCCCUAAGGAGAAGUCUGGGGGUUCGAGUCCCGCACGGAACG [C4G A14U U32C A45U C49G U64C] yielded a yeast fitness of no more than 0.5. Variant GUUGCGUUGGCGUAUUGGUAACGCGUCUCCCUCCUAAGGCGAAGACUGCGGGUUCGAGUCCCGUACGGAACG [C4G A15U A40C] has a yeast fitness of no more than 0.5. With GUUGCGUUGGCGUAAUGGUAGCGCGUCUCCCUCCUUAGGAGAAGACUGCGGGUUCGAGUCCCGUACGGAACG [C4G A21G A36U] the yeast fitness was no more than 0.5. With GUUGCGUUGGCGUAAUGGUCACGCGUCUCCCUCCUAAGGAGAAGACUGCGGGUGCGAGUCCCGUACGGAACG [C4G A20C U54G] the yeast fitness was 0.529. Work on GUUGCGUUGGCGUAAUGGUUACGCGUCUUCCUCCUAAGGAGAAGACUGUGGGUUCGAGUCCCGUACGGAACG [C4G A20U C29U C49U] yielded a yeast fitness of no more than 0.5. Work on GUUGCGUUGGCGUACUGGUAACGCGUCUCCCUCCUAAGGAGAAGACUGCGGGUUCGAGUCCCGUAUGGAACG [C4G A15C C66U] yielded a yeast fitness of 0.539. GUUGCGUUGGCGUAAUGGUAGCGCGUCUCCCUCCUAAGGAGAAGUCUGUGGGUUCGAGUCCCGCAUGGAACG [C4G A21G A45U C49U U64C C66U] showed a yeast fitness of no more than 0.5. Variant GUUGCGUUGGCGUAAUGGUAGCGCGUCUCCCUCCUAAGGAGAAGUCUGUGGGUUCGAGUCCCGUACGGACCG [C4G A21G A45U C49U A70C] has a yeast fitness of no more than 0.5. With GUUGCGUUGGCGUACUGGUAACGCGGCUCCCUCCUAAGGACAAGACCGCGGGUUCGAGUCCCGUACGCAACG [C4G A15C U26G G41C U47C G68C] the yeast fitness was no more than 0.5. For GUUGCGUUGGCGUAUUGGUAACGCGUCUCCCUACUAAGGAGAAGACUGCGGGUUCGAGUCCCGUACGCAACG [C4G A15U C33A G68C], the yeast fitness was no more than 0.5. Work on GUUGCGUUGGCGUUAUGGUAACGCGUCUCCCUCCUAAGGAGAAGACUGCGGGUUCGAGGCCCGUACGGAACG [C4G A14U U59G] yielded a yeast fitness of no more than 0.5. In the case of GUUGCGUUGGCGUAAUGGUACCCCGUCUCCCUCCUUAGGAGAAGACUGCGGGUUCGAGUCCCGUACGGAACG [C4G A21C G23C A36U], the yeast fitness is reported as 0.635. GUUGCGUUGGCGUAGUGGUAACGCGUCUCCCUCCUAAGGAGAGGACUGCGGGUUCGCGUCCCGUUCGGAACG [C4G A15G A43G A57C A65U] gave a yeast fitness of no more than 0.5. GUUGCGUUGGCGUAAUGGUAGCGCGUAUCCCUCCUAACGAGAAGACUGCGGGUUCGAGUCCCGUACGGAACG [C4G A21G C27A G38C] gave a yeast fitness of no more than 0.5. For GUUGCGUUGGCGUACUGGUAACGCGUCUCCCUCCUAAGGAGAAGACUGCGGGUUCGAGUCCCGUACGGAACG [C4G A15C], the yeast fitness was 0.719. Work on GUUGCGUUGGCGUAUUGGUAACGCGUCUCCCUCCUAAGGAGAAGACUGCGGGUUCGAGUCCCGUACGGAACG [C4G A15U] yielded a yeast fitness of 0.824. GUUGCGUUGGCGUAAUGGUGAGGCGUCUCCCUUCUCAGGUGAAGACUGCGGGUUCGAGUCCCGUACGGAACG [C4G A20G C22G C33U A36C A40U] showed a yeast fitness of no more than 0.5. With GUUGCGUUGGCGUACUGGUAACGCGUCUCCCUCCUAAGGAGAAGACUGCGGGUUCGUGUCGCGUACGGAACG [C4G A15C A57U C61G] the yeast fitness was no more than 0.5. For GUUGCGUUGGCGUAAUGGUACCGCGUCUCCCUCCUAAGGAGAUGACUGCGGGUUCGAGUCCCGUACGGAACG [C4G A21C A43U], the yeast fitness was no more than 0.5. Variant GUUGCGUUGGCGUAAUGGUACCGCGUCUCCCUCCUAAGGAGAAGACUGCGGGUUCGAGUCCCGUACGGAACG [C4G A21C] has a yeast fitness of 0.609. In the case of GUUGCGUUGGCGUUAUGGUAACACGUCUCCCUCCUAAGGAGAAGACUGCGGGUUCCAGUCCCGUACGGAACG [C4G A14U G23A G56C], the yeast fitness is reported as no more than 0.5. Work on GUUGCGUUGGCGUAAUGGUUACGCGUCUCCGUCCUAAGGAGAAGACUGCGAGUUCGAGUCCCGUACGGAACG [C4G A20U C31G G51A] yielded a yeast fitness of no more than 0.5. Variant GUUGCGUUGGCGUAAUGGUUAGGCGUCUCCCUCCUACGGAGACGACUGCGGGUUCGAGUCCCGUGCGGAACG [C4G A20U C22G A37C A43C A65G] has a yeast fitness of no more than 0.5. GUUGCGUUGGCGUAGUGGUAACGCGUCUCCCUCCUAAGGAGAAGACUGCGGGUACGAGUCCCGUACGGAUCG [C4G A15G U54A A70U] gave a yeast fitness of no more than 0.5. In the case of GUUGCGUUGGCGUAAUGGUCACGCGUCUCCUUCCUAAGGAGAAGACUGCGGGUUCGAGUCCCGUACGGAACG [C4G A20C C31U], the yeast fitness is reported as 0.536.
